# Measurements: ChEMBL document CHEMBL6127097, “Structure-Guided Discovery of cis-Hexahydro-pyrido-oxazinones as Reversible, Drug-like Monoacylglycerol Lipase Inhibitors” (J Med Chem, 2024)
# Key:
# Monoglyceride lipase = biological target: T1, Monoglyceride lipase (Homo sapiens, UniProt Q99685); assay: Inhibition of human MAGL using native substrate by Rapidfire MS assay
# T1 sequence (Q99685 whole entry): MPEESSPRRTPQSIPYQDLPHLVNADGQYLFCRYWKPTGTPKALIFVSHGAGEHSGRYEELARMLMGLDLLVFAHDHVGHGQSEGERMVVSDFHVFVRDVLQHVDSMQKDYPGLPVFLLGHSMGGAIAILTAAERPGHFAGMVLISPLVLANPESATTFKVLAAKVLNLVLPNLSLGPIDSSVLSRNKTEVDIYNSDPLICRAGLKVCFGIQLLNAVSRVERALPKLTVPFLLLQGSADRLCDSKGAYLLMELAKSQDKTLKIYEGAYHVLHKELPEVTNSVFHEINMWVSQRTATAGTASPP
# [1] = Aqueous solubility of compound in phosphate buffer at pH 6.5 by HPLC or MS/MS analysis; format: physicochemical; conditions: phosphate buffer, read-out: solubility
# Summary of the method: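 Lyophilization solubility assay (LYSA) starting from a 10 mM DMSO stock. DMSO was removed by centrifugal vacuum evaporation, then 0.05 M phosphate buffer pH 6.5 was added and samples sonicated. Filtrates were analysed by MS/MS and/or HPLC against a 4- to 7-point calibration curve.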
# [2] = Octanol-water partition coefficient, logD of the compound at pH 7.4 incubated for 1.5 hrs by shake flask based LC-UV/MS analysis; format: physicochemical; conditions: pH 7.4
# Summary of the method: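 CAMDIS shake-flask variant. 10 mM DMSO stock is diluted into 25 mM phosphate pH 7.4 over a 1-octanol-impregnated PVDF membrane and shaken 1.5 h at 21 °C, at two octanol/buffer ratios, in triplicate. Remaining aqueous concentration is read by LC/MS; logD comes from the difference with and without octanol.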
# [3] = Free fraction in human plasma incubated for 5 hrs by equilibrium dialysis based LC-MS/MS analysis; format: ADME, cell-free
# Summary of the method: (§1)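 Equilibrium dialysis across a 12–14 kDa cutoff membrane in a Teflon 96-well device. Pooled frozen plasma is adjusted to pH 7.4 and spiked at 1000 nM initial total, against Soerensen buffer pH 7.4. Incubation is 5 h at 37 °C, 5% CO2, with diazepam control in each well. %fu = 100 × buffer/matrix concentration after dialysis; recovery accepted at 80–120%.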
# [4] = Plasma protein binding in human assessed as fraction unbound by equilibrium dialysis based LC-MS/MS method; format: ADME, cell-free
# Summary of the method: as §1
# [5] = Unbound brain to plasma partition coefficient of compound in C57BL/6 mouse at 24 mg/kg, ip measured upto 7 hrs by LC-MS/MS analysis; conditions: read-out: K(p,uu,brain)
# [6] = AUClast in C57BL/6 mouse at 24 mg/kg, ip measured upto 7 hrs by LC-MS/MS analysis; conditions: in vivo
# [7] = Tmax in C57BL/6 mouse at 5.1 mg/kg, po measured upto 7 hrs by LC-MS/MS analysis; conditions: in vivo
# [8] = Clearance in C57BL/6 mouse at 1.3 mg/kg, iv measured upto 7 hrs by LC-MS/MS analysis; conditions: in vivo
# [9] = Cmax in C57BL/6 mouse at 5.1 mg/kg, po measured upto 7 hrs by LC-MS/MS analysis; conditions: in vivo
# [10] = Volume of distribution at steady state in C57BL/6 mouse at 1.3 mg/kg, iv measured upto 7 hrs by LC-MS/MS analysis; conditions: in vivo, read-out: Vdss
# [11] = Half-life in C57BL/6 mouse at 24 mg/kg, ip measured upto 7 hrs by LC-MS/MS analysis; conditions: in vivo
# [12] = AUClast in C57BL/6 mouse at 5.1 mg/kg, po measured upto 7 hrs by LC-MS/MS analysis; conditions: in vivo
# [13] = Half-life in C57BL/6 mouse at 1.3 mg/kg, iv measured upto 7 hrs by LC-MS/MS analysis; conditions: in vivo
# [14] = Tmax in C57BL/6 mouse at 24 mg/kg, ip measured upto 7 hrs by LC-MS/MS analysis; conditions: in vivo
# [15] = Ratio of drug concentration in C57BL/6 mouse CSF to plasma at 24 mg/kg, ip measured upto 7 hrs by LC-MS/MS analysis
# [16] = Ratio of drug concentration in C57BL/6 mouse brain to plasma at 24 mg/kg, ip measured upto 7 hrs by LC-MS/MS analysis
# [17] = Cmax in C57BL/6 mouse at 24 mg/kg, ip measured upto 7 hrs by LC-MS/MS analysis; conditions: in vivo
# [18] = Oral bioavailability in C57BL/6 mouse at 5.1 mg/kg measured upto 7 hrs by LC-MS/MS analysis; conditions: in vivo
IC50 (Monoglyceride lipase; read-out: IC50) [µM],solubility [1] [µg/mL],logD at 1.5 h [2],IC50 (Monoglyceride lipase; read-out: pIC50 (converted)) [µM],SMILES,also measured
0.003,2,3.6,–,O=C1COc2ccc(C(=O)N3CCC(c4c[nH]c5ccc(Cl)cc45)CC3)cc2N1,–
0.021,0.3,3.8,–,O=C1COc2ccc(C(=O)N3CCC(c4c[nH]c5cc(Cl)ccc45)CC3)cc2N1,–
0.032,4.1,3.8,0.0288,O=C1COc2ccc(C(=O)N3CCC(Cc4ccc(C(F)(F)F)cc4)CC3)cc2N1,fraction unbound at 5 h [3]: 0.005; fraction unbound [4]: 0.005
0.001,< 0.1,3.8,–,O=C1COc2ccc(C(=O)N3CCC(C(c4ccc(F)cc4)c4ccc(F)cc4)CC3)cc2N1,–
0.965,2.9,3.8,0.912,O=C(c1ccc2cn[nH]c2c1)N1CCC(Cc2ccc(C(F)(F)F)cc2)CC1,–
0.062,0.8,3.3,0.0575,O=C1COc2ccc(C(=O)N3CCC(Cc4ccc(F)cc4)CC3)cc2N1,–
0.051,36,3.6,0.049,O=C1COc2ccc(C(=O)N3CCC(Cc4cccc(F)c4)CC3)cc2N1,–
0.075,1.1,3.2,–,O=C1COc2ccc(C(=O)N3CCC(Cc4ccccc4)CC3)cc2N1,–
0.37,78,3.2,0.347,O=C1CO[C@H]2CCN(C(=O)N3CCC(Cc4ccc(C(F)(F)F)cc4)CC3)C[C@@H]2N1 (racemic),–
0.037,37,2.9,–,O=C1COc2ccc(C(=O)N3CCC(c4c[nH]c5ccccc45)CC3)cc2N1,–
0.569,377,3.2,–,O=C1C[C@H]2CCN(C(=O)N3CCC(Cc4ccc(C(F)(F)F)cc4)CC3)C[C@H]2N1,–
0.001,< 0.1,3.8,0.000437,O=C1COc2ccc(C(=O)N3CCC(C(c4ccccc4)c4ccccc4)CC3)cc2N1,–
0.065,225,3.2,–,O=C1CO[C@H]2CCN(C(=O)N3CCC(Cc4ccc(C(F)(F)F)cc4)CC3)C[C@H]2N1 (racemic),Kp uu at 7 h [5]: 0.35; AUC(0-t) at 7 h [6]: 62.1 µg·h/mL; Tmax [7]: 2.7 h; clearance [8]: 1.38 L/h/kg; Cmax [9]: 0.896 µg/mL; Vd [10]: 3 L/kg; half-life [11]: 2.9 h; AUC(0-t) at 7 h [12]: 4.56 µg·h/mL; half-life [13]: 1.5 h; Tmax [14]: 1.5 h; Kp at 7 h [15]: 0.016; Kp at 7 h [16]: 1.7; Cmax [17]: 12.2 µg/mL; bioavailability [18]: 127%
0.046,15,3.9,0.0447,O=C1COc2ccc(C(=O)N3CCC(Cc4cccc(C(F)(F)F)c4)CC3)cc2N1,–
2.2,114,3.3,–,O=C1CO[C@@H]2CCN(C(=O)N3CCC(Cc4ccc(C(F)(F)F)cc4)CC3)C[C@@H]2N1,–
2.5,6.9,3.7,2.4,O=C1CSc2ccc(C(=O)N3CCC(Cc4ccc(C(F)(F)F)cc4)CC3)cc2N1,–
